Results on 3 compounds are retold here after ChEMBL document CHEMBL1148730, “Design of noncompetitive interleukin-8 inhibitors acting on CXCR1 and CXCR2” (J Med Chem, 2007).

The Inhibition is the drop in the measured response relative to a control, in per cent. Read a low Inhibition as little suppression. Broadly, the inhibition is the change of the read-out against control, counted positive when it falls. A low value points to little suppression. The term IC50 denotes the concentration at which inhibition is half-maximal. High values mean weaker potency in that assay, low ones greater potency in that assay.

Calls of active or inactive are those of the source. The rule behind the calls is not given here.

Assay [1] is described as follows: Inhibition of CXCL8-induced cell migration in human PMN cells 0.1 uM chemotaxis assay. Type of assay: functional. An outline of the steps:
(§1)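 Human PMNs from normal-donor buffy coats (dextran sedimentation, hypotonic lysis; 95% purity, >95% viability). Cells at 1.5-3 × 10⁶/mL preincubated 15 min at 37 °C with vehicle or compound, then seeded in triplicate in the upper well of a 48-well micro-chemotaxis chamber. Lower well held CXCL8 1 nM or CXCL1 10 nM. Chamber ran 45 min at 37 °C in 5% CO₂; filters were fixed and stained, and five 100× fields per well were counted.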

A short description of assay [2]: Inhibition of CXCL1-induced cell migration in human PMN cells at 0.01 uM by chemotaxis assay. Type of assay: functional. An outline of the steps: as §1
Assay [3] can be described thus: Inhibition of CXCL8-induced cell migration in human PMN cells at 0.01 uM by chemotaxis assay. The format is functional. An outline of the steps: as §1
Another assay has as its system Macrophage. Kind of assay: Inhibition of the LPS-induced PGE2 production in human macrophages at 10 uM. The format is functional.
Assay [4] deals with L1.2. Kind of assay: Inhibition of CXCL8-induced cell migration in L1.2 cells expressing wild type CXCR1 at 0.1 uM by chemotaxis assay. The conditions noted are these: Mus musculus. Type of assay: functional. The gist of the method:
(§2)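 Mouse L1.2 lymphoma cells were transiently electroporated with wild-type or Ile43Val human CXCR1, with expression checked by flow cytometry at 48 h. Cells were kept overnight in 5 mM sodium butyrate, resuspended at 10⁷/mL, and pretreated 30 min at 37 °C with compound (1-1000 nM). Migration to 10 nM CXCL8, with compound in both chambers, ran 4 h at 37 °C through 5 µm Transwells. Cells were counted in a Bürker chamber and expressed as % of migration without compound, from ≥3 independent experiments.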

Assay [5] has as its system L1.2. Kind of assay: Inhibition of CXCL8-induced cell migration in L1.2 cells expressing wild type CXCR1 at up to 1000 nM by chemotaxis assay. The format is functional, cell-based. To be noted: Mus musculus. The gist of the method: as §2
Assay [6] relates to L1.2. Kind of assay: Inhibition of CXCL8-induced cell migration in L1.2 cells expressing CXCR1 by chemotaxis assay. The format is functional, cell-based. The conditions noted are these: Mus musculus. An outline of the steps: as §2
Assay [7] has as its system L1.2. Kind of assay: Inhibition of CXCL8-induced cell migration in L1.2 cells expressing Ile43Val CXCR1 mutant by chemotaxis assay. Type of assay: functional, cell-based. The conditions noted are these: Mus musculus. The gist of the method: as §2

Compound `CCC(C)c1cccc(C(C)C(=O)O)c1` (stereo not drawn) showed an Inhibition in assay [1] of 50%.

As for `C[C@@H](C(=O)O)c1ccc(OS(=O)(=O)C(F)(F)F)cc1`, the inhibition at 0.01 µM in assay [2] was determined as 65%; in assay [3], 68%. The compound also yielded an inhibition at 10 µM with Macrophage of 17%.

As to `CC(C)Cc1ccc([C@@H](C)C(=O)NS(C)(=O)=O)cc1` [REPARIXIN], at 0.1 µM the inhibition with L1.2 [4] was 80%. For the same compound, the outcome in the assay on L1.2 [5] was Active. The IC50 in the assay with L1.2 [6] is 5.6 nM; in the assay on L1.2 [7] it was 80 nM.
